Experiments:
[1] = target: T1, Disintegrin and metalloproteinase domain-containing protein 10 (Homo sapiens, UniProt O14672); experiment: Inhibition of ADAM-10
T1 sequence (O14672 whole entry): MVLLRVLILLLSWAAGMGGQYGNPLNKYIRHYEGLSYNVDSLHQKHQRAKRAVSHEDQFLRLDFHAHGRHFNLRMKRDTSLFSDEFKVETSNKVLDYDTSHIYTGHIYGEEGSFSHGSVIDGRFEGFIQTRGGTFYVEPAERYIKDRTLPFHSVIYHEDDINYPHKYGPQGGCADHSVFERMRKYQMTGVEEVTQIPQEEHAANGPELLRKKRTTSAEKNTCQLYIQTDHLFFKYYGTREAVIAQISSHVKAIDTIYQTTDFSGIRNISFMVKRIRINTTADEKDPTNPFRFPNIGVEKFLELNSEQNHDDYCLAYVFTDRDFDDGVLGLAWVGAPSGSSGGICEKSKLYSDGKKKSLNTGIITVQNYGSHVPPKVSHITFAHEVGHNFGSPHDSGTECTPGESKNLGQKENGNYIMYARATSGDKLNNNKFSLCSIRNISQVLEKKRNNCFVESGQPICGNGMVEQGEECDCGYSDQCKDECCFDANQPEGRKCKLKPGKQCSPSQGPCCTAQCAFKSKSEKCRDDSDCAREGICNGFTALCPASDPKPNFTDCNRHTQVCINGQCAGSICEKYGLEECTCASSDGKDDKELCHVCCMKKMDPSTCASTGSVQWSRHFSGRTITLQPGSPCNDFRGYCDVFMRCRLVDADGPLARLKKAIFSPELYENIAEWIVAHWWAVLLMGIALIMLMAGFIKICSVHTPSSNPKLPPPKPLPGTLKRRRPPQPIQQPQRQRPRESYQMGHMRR

[2] = target: Matrix metalloproteinase-9 (Homo sapiens, UniProt P14780); experiment: Inhibition of MMP-9
Interstitial collagenase = target: T2, Interstitial collagenase (Homo sapiens, UniProt P03956); experiment: Inhibition of MMP-1
T2 sequence (P03956 whole entry): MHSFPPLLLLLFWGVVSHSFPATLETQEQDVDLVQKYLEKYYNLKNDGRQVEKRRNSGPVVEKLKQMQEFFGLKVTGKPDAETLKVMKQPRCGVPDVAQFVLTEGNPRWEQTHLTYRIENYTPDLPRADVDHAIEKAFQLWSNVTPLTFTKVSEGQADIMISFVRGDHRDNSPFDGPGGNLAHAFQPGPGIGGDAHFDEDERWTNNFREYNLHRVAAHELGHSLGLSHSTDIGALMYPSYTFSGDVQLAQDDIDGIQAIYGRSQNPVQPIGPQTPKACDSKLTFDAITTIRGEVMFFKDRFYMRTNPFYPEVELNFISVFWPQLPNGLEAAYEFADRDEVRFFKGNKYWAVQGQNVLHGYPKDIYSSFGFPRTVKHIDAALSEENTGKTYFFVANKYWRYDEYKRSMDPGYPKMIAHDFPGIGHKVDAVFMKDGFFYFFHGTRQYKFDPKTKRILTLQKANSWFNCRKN

Stromelysin-1 = Stromelysin-1 (Homo sapiens, UniProt P08254); experiment: Inhibition of MMP-3
[3] = target: 72 kDa type IV collagenase (Homo sapiens, UniProt P08253); experiment: Inhibition of MMP-2
[4] = Permeability across human Caco-2 cells; format: ADME, cell-based
[5] = Clearance in human microsome; format: ADME; details: microsomes
Summary of the method: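 Clearance projected from incubation with human microsomes and expressed in L/h/kg.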

Mus musculus = experiment: AUC in mouse at 5 mg/kg, po; format: ADME, organism-based, Plasma; design: dose 5 mg/kg, route oral; details: in vivo
Summary of the method: (§1)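 Oral dose of 5 mg/kg, given as a suspension.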

[6] = Half life in mouse at 5 mg/kg, po; format: ADME, organism-based; design: dose 5 mg/kg, route oral; details: in vivo; summary of the method: as §1

72 kDa type IV collagenase, sequence (P08253 whole entry): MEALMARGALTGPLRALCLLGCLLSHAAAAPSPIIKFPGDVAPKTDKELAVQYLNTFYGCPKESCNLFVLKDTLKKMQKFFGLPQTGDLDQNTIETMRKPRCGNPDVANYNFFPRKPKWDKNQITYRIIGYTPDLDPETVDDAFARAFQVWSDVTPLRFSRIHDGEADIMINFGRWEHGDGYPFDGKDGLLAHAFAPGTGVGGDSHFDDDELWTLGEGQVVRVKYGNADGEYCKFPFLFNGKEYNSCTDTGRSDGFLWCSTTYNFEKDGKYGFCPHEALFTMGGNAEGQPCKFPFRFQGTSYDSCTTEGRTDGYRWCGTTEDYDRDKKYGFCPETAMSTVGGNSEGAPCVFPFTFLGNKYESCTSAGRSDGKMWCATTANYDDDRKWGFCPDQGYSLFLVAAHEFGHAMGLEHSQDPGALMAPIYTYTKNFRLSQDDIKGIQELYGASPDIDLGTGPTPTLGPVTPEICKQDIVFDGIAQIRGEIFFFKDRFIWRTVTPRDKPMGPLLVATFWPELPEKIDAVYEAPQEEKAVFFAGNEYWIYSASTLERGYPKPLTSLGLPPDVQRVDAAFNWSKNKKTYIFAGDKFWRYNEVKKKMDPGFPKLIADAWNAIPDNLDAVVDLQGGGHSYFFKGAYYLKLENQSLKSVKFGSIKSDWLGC
Stromelysin-1, sequence (P08254 whole entry): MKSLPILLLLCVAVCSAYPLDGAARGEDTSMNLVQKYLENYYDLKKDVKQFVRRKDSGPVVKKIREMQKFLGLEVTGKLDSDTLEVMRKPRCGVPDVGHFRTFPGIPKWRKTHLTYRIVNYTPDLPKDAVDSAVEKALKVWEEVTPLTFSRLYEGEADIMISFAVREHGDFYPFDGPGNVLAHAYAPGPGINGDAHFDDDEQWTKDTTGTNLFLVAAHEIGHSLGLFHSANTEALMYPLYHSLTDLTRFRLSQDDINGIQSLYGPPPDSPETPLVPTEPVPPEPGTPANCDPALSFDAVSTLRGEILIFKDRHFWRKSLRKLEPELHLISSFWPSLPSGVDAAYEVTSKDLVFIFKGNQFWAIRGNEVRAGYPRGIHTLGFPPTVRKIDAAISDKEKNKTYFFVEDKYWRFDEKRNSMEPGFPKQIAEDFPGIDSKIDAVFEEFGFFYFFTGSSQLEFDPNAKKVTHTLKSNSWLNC
Matrix metalloproteinase-9, sequence (P14780 whole entry): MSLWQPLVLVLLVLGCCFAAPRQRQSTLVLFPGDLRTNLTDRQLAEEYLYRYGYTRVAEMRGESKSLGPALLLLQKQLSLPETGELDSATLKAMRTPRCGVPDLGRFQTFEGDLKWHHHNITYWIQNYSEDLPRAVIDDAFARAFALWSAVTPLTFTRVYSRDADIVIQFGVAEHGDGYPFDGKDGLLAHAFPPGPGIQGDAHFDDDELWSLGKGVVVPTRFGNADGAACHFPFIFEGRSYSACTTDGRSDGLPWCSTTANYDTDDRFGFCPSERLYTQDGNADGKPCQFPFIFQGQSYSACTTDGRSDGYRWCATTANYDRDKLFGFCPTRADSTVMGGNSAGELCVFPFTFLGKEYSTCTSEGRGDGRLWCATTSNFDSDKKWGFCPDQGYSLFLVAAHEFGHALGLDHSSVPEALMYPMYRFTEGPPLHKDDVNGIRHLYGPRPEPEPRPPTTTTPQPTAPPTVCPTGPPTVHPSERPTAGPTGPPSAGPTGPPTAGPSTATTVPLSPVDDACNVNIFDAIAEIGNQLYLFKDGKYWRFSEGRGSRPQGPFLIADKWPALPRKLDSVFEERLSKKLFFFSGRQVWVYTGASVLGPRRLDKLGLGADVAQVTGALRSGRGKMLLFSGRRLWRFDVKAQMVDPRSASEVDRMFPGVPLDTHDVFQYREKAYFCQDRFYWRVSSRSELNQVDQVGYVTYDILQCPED

Structure (SMILES)	IC50 [1]	IC50 [2]	IC50 (Interstitial collagenase)	IC50 (Stromelysin-1)	IC50 [3]	Papp [4]	CL [5]	AUC (Mus musculus)	half-life [6]
O=C(NO)[C@H]1C[C@H](OC(=O)N2CCCC2)CN[C@@H]1C(=O)N1CC=C(c2ccccc2)C1	60 nM	> 5 µM	> 5 µM	> 5 µM	–	–	–	–	–
O=C(NO)[C@H]1CC(CC(=O)N2CCCC2)CN[C@@H]1C(=O)N1CC[C@H](c2ccccc2)C1 (some centres undefined)	14 nM	–	–	–	365 nM	–	–	–	–
CN(C(=O)c1ccccc1)C1CN[C@H](C(=O)N2CC=C(c3ccccc3)CC2)[C@@H](C(=O)NO)C1 (some centres undefined)	12 nM	–	–	–	12 nM	–	–	–	–
CN(C(=O)c1ccccc1)C1CN[C@H](C(=O)N2CC[C@H](c3ccccc3)C2)[C@@H](C(=O)NO)C1 (some centres undefined)	84 nM	–	–	–	210 nM	–	–	–	–
NCCCCNC(=O)CC1CN[C@H](C(=O)N2CCC(c3ccccc3)C2)[C@@H](C(=O)NO)C1 (some centres undefined)	161 nM	–	–	–	1660 nM	–	–	–	–
CC(C)C(=O)N(C)C1CN[C@H](C(=O)N2CC=C(c3ccccc3)CC2)[C@@H](C(=O)NO)C1 (some centres undefined)	23 nM	–	–	–	11 nM	–	–	–	–
O=C(NO)[C@H]1CC(OC(=O)N2CCCC2)CN[C@@H]1C(=O)N1Cc2ccccc2C1 (some centres undefined)	186 nM	> 5 µM	2.5 µM	> 5 µM	> 2000 nM	–	–	–	–
O=C(NO)[C@H]1CC2(CC2)CN[C@@H]1C(=O)N1CC=C(c2ccccc2)CC1	–	–	–	–	< 5 nM	–	–	–	–
O=C(NO)[C@H]1CC(CC(=O)N2CCCC2)CN[C@@H]1C(=O)N1CC=C(c2ccccc2)CC1 (some centres undefined)	17 nM	–	–	–	< 5 nM	–	–	–	–
CC(C)C(=O)N(C)C1CN[C@H](C(=O)N2CC[C@H](c3ccccc3)C2)[C@@H](C(=O)NO)C1 (some centres undefined)	138 nM	–	–	–	502 nM	–	–	–	–
CC(C)OC(=O)N(C)C1CN[C@H](C(=O)N2CC=C(c3ccccc3)CC2)[C@@H](C(=O)NO)C1 (some centres undefined)	11 nM	–	–	–	< 5 nM	–	–	–	–

Second part, the molecule after the results:

IC50 [1]	IC50 [2]	IC50 (Interstitial collagenase)	IC50 (Stromelysin-1)	IC50 [3]	Papp [4]	CL [5]	AUC (Mus musculus)	half-life [6]	Structure (SMILES)
78 nM	–	–	–	< 5 nM	–	–	–	–	O=C(NO)[C@H]1C[C@@H](OC(=O)N2CCCC2)CN[C@@H]1C(=O)N1CC=C(c2ccccc2)CC1
20 nM	> 5 µM	> 5 µM	> 5 µM	432 nM	–	–	–	–	CN1C[C@@H](OC(=O)N2CCC2)C[C@H](C(=O)NO)[C@H]1C(=O)N1CCN(c2ccccc2)CC1
9 nM	0.498 µM	> 5 µM	> 5 µM	102 nM	–	–	–	–	O=C(NO)[C@H]1CC(OC(=O)N2CCCC2)CN[C@@H]1C(=O)N1CC=C(c2ccccc2)CC1 (some centres undefined)
83 nM	> 5 µM	> 5 µM	> 5 µM	> 2000 nM	–	–	–	–	O=C(NO)[C@H]1CC(OC(=O)N2CCCC2)CN[C@@H]1C(=O)N1CC[C@H](c2ccccc2)C1 (some centres undefined)
125 nM	–	–	–	> 2000 nM	–	–	–	–	CN1C[C@@H](OC(=O)N2CCC(F)(F)C2)C[C@H](C(=O)NO)[C@H]1C(=O)N1CCN(c2ccccc2)CC1
20 nM	> 5 µM	> 5 µM	> 5 µM	613 nM	–	–	–	–	COC(=O)N1C[C@@H](OC(=O)N2CCCC2)C[C@H](C(=O)NO)[C@H]1C(=O)N1CCN(c2ccccc2)CC1
99 nM	> 5 µM	> 5 µM	> 5 µM	> 2000 nM	–	–	–	–	O=C(NO)[C@H]1C[C@H](OC(=O)N2CCCC2)CN[C@@H]1C(=O)N1CCC(c2ccccc2)CC1
35 nM	> 5 µM	> 5 µM	> 5 µM	843 nM	–	–	–	–	CN1C[C@@H](OC(=O)N2CCCCCC2)C[C@H](C(=O)NO)[C@H]1C(=O)N1CCN(c2ccccc2)CC1
18 nM	> 5 µM	> 5 µM	> 5 µM	471 nM	–	–	–	–	CN1C[C@@H](OC(=O)N2CCCC2)C[C@H](C(=O)NO)[C@H]1C(=O)N1CCN(c2ccccc2)CC1
30 nM	> 5 µM	> 5 µM	> 5 µM	581 nM	–	–	–	–	CN1C[C@@H](OC(=O)N2CC=CC2)C[C@H](C(=O)NO)[C@H]1C(=O)N1CCN(c2ccccc2)CC1
9.6 nM	> 5 µM	> 5 µM	> 5 µM	344 nM	0.9 ×10⁻⁶ cm/s	0.58 L/h/kg	–	–	CN1C[C@@H](OC(=O)N2CCCCC2)C[C@H](C(=O)NO)[C@H]1C(=O)N1CCN(c2ccccc2)CC1
11 nM	> 5 µM	> 5 µM	> 5 µM	235 nM	–	–	–	–	O=C(NO)[C@H]1C[C@H](OC(=O)N2CCCC2)CN[C@@H]1C(=O)N1CCN(c2ccccc2)CC1
26 nM	> 5 µM	> 5 µM	> 5 µM	1470 nM	–	–	323 nM/L.hr	52.8 min	CN1C[C@@H](OC(=O)N2CCCCCCC2)C[C@H](C(=O)NO)[C@H]1C(=O)N1CCN(c2ccccc2)CC1
58 nM	> 5 µM	> 5 µM	> 5 µM	730 nM	–	–	–	–	CN(C)C(=O)O[C@H]1C[C@H](C(=O)NO)[C@@H](C(=O)N2CCN(c3ccccc3)CC2)N(C)C1

Reference: ChEMBL document CHEMBL1155319, “Discovery of novel selective HER-2 sheddase inhibitors through optimization of P1 moiety” (Bioorg Med Chem Lett, 2009)
